According to ChEMBL document CHEMBL4138226, “Marine Natural Product Honaucin A Attenuates Inflammation by Activating the Nrf2-ARE Pathway” (J Nat Prod, 2018):
Structures can show the parent of a compound that is named as a salt. Active and inactive are the calls of the source. The rule behind the calls is not given here.

Tests used:
[1] = target: T1, Kelch-like ECH-associated protein 1/Nuclear factor erythroid 2-related factor 2 (Mus musculus) (UniProt Q60795+Q9Z2X8); test: Activation of Keap1/Nrf2 in mouse LPS-induced RAW264.7 cells assessed as change in IFNb1 expression level at 4 to 12 uM pretreated for 1 hr followed by LPS addition measured after 30 to 180 mins; type: cell-based
Summary of the method: (§1)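 RAW 264.7 macrophages (DMEM, 10% FBS) grown near confluent; compound (4 or 12 μM) or EtOH vehicle 1 h at 37 °C, then LPS (E. coli O26:B6, 0.5 μg/mL) for 30 or 180 min; triplicate wells. TRIzol total RNA, rRNA depletion, Illumina HiSeq2000 100 bp single-end reads; DESeq2 differential expression versus matched LPS-only control.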

[2] = target: T1, Kelch-like ECH-associated protein 1/Nuclear factor erythroid 2-related factor 2 (Mus musculus); test: Activation of Keap1/Nrf2 in mouse LPS-induced RAW264.7 cells assessed as increase in […] expression level at 4 to 12 uM pretreated for 1 hr followed by LPS addition measured after 30 to 180 mins; type: cell-based; summary of the method: as §1
[3] = target: T1, Kelch-like ECH-associated protein 1/Nuclear factor erythroid 2-related factor 2 (Mus musculus); test: Activation of Keap1/Nrf2 in mouse LPS-induced RAW264.7 cells assessed as change in Irf1 expression level at 4 to 12 uM pretreated for 1 hr followed by LPS addition measured after 30 to 180 mins; type: cell-based; summary of the method: as §1
Mus musculus [4] = test: Antiinflammatory activity in hypersensitivity CD1 mouse ear edema model assessed as PMA-induced ear edema at 3 umol/ear applied topically pretreated for 10 mins followed by PMA application measured after 6 hrs (reference value: 32.5 +/- 7.5%); type: functional
[5] = target: T1, Kelch-like ECH-associated protein 1/Nuclear factor erythroid 2-related factor 2 (Mus musculus); test: Activation of Keap1/Nrf2 in mouse LPS-induced RAW264.7 cells assessed as increase in Prdx1 expression level at 4 to 12 uM pretreated for 1 hr followed by LPS addition measured after 30 to 180 mins; type: cell-based; summary of the method: as §1
[6] = target: T1, Kelch-like ECH-associated protein 1/Nuclear factor erythroid 2-related factor 2 (Mus musculus); test: Activation of Keap1/Nrf2 in mouse LPS-induced RAW264.7 cells assessed as change in Ccrl2 expression level at 4 to 12 uM pretreated for 1 hr followed by LPS addition measured after 30 to 180 mins; type: cell-based; summary of the method: as §1
MCF7 = test: Cytotoxicity against human MCF7 cells assessed as decrease in cell viability at 15 uM by MTT assay; type: cell-based; conditions: mcf7, 15 µM
Summary of the method: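 Nrf2-reporter MCF7 cells seeded and dosed as in the reporter assay (1.98–15.0 μM in DMSO, overnight at 37 °C). Cells washed, then 1 mg/mL MTT in serum-free DMEM for 25 min at 37 °C. Formazan dissolved in DMSO, absorbance read at 570 and 630 nm, background subtracted. Viability given as % of untreated control, mean ± standard error.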

[7] = target: T1, Kelch-like ECH-associated protein 1/Nuclear factor erythroid 2-related factor 2 (Mus musculus); test: Activation of Keap1/Nrf2 in mouse LPS-induced RAW264.7 cells assessed as downregulation of Rasgef1 expression level at 4 to 12 uM pretreated for 1 hr followed by LPS addition measured after 30 mins; type: cell-based; summary of the method: as §1
[8] = target: T1, Kelch-like ECH-associated protein 1/Nuclear factor erythroid 2-related factor 2 (Mus musculus); test: Activation of Keap1/Nrf2 in mouse LPS-induced RAW264.7 cells assessed as increase in Akr1b8 expression level at 4 to 12 uM pretreated for 1 hr followed by LPS addition measured after 30 to 180 mins; type: cell-based; summary of the method: as §1
Mus musculus [9] = test: Antiinflammatory activity in hypersensitivity CD1 mouse ear edema model assessed as PMA-induced ear edema at 0.3 umol/ear applied topically pretreated for 10 mins followed by PMA application measured after 6 hrs (reference value: 32.5 +/- 7.5%); type: functional
[10] = target: T1, Kelch-like ECH-associated protein 1/Nuclear factor erythroid 2-related factor 2 (Mus musculus); test: Activation of Keap1/Nrf2 in mouse LPS-induced RAW264.7 cells assessed as change in Procr expression level at 4 to 12 uM pretreated for 1 hr followed by LPS addition measured after 30 to 180 mins; type: cell-based; summary of the method: as §1
[11] = target: T1, Kelch-like ECH-associated protein 1/Nuclear factor erythroid 2-related factor 2 (Mus musculus); test: Activation of Keap1/Nrf2 in mouse LPS-induced RAW264.7 cells assessed as change in IL-1alpha expression level at 4 to 12 uM pretreated for 1 hr followed by LPS addition measured after 30 to 180 mins; type: cell-based; summary of the method: as §1
[12] = target: T1, Kelch-like ECH-associated protein 1/Nuclear factor erythroid 2-related factor 2 (Mus musculus); test: Activation of Keap1/Nrf2 in mouse LPS-induced RAW264.7 cells assessed as change in […] expression level at 4 to 12 uM pretreated for 1 hr followed by LPS addition measured after 30 to 180 mins; type: cell-based; summary of the method: as §1
[13] = target: T2, Keap1/Nrf2 (Homo sapiens) (UniProt Q16236+Q14145); test: Activation of Keap1/Nrf2 in human MCF7 cells assessed as Nrf2 stabilization incubated overnight by luciferase reporter gene based luminescence assay; type: cell-based
Summary of the method: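 NRF2 luciferase reporter MCF7 stable cells in DMEM/10% FBS with G418, seeded 5 × 10^4 cells/well, overnight adherence; DMSO-dissolved compound 1.98–15.0 μM, overnight 37 °C/5% CO2. Lysed in passive lysis buffer, firefly luciferase substrate injected, luminescence read. Activation (%) = (treated − untreated)/untreated × 100, DMSO value subtracted; tBHQ and DMF positive controls; three technical replicates per biological replicate.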

[14] = target: T1, Kelch-like ECH-associated protein 1/Nuclear factor erythroid 2-related factor 2 (Mus musculus); test: Activation of Keap1/Nrf2 in mouse LPS-induced RAW264.7 cells assessed as change in Ccl22 expression level at 4 to 12 uM pretreated for 1 hr followed by LPS addition measured after 30 to 180 mins; type: cell-based; summary of the method: as §1
[15] = target: T1, Kelch-like ECH-associated protein 1/Nuclear factor erythroid 2-related factor 2 (Mus musculus); test: Activation of Keap1/Nrf2 in mouse LPS-induced RAW264.7 cells assessed as downregulation of Socs3 expression level at 4 to 12 uM pretreated for 1 hr followed by LPS addition measured after 30 mins; type: cell-based; summary of the method: as §1
Mus musculus [16] = test: Antiinflammatory activity in hypersensitivity CD1 mouse ear edema model assessed as PMA-induced ear edema at 1 umol/ear applied topically pretreated for 10 mins followed by PMA application measured after 6 hrs (reference value: 32.5 +/- 7.5%); type: functional
[17] = target: T1, Kelch-like ECH-associated protein 1/Nuclear factor erythroid 2-related factor 2 (Mus musculus); test: Activation of Keap1/Nrf2 in mouse LPS-induced RAW264.7 cells assessed as change in Fos expression level at 4 to 12 uM pretreated for 1 hr followed by LPS addition measured after 30 to 180 mins; type: cell-based; summary of the method: as §1
[18] = target: T1, Kelch-like ECH-associated protein 1/Nuclear factor erythroid 2-related factor 2 (Mus musculus); test: Activation of Keap1/Nrf2 in mouse LPS-induced RAW264.7 cells assessed as change in Fosl1 expression level at 4 to 12 uM pretreated for 1 hr followed by LPS addition measured after 30 to 180 mins; type: cell-based; summary of the method: as §1
[19] = target: T1, Kelch-like ECH-associated protein 1/Nuclear factor erythroid 2-related factor 2 (Mus musculus); test: Activation of Keap1/Nrf2 in mouse LPS-induced RAW264.7 cells assessed as change in Tnfaip3 expression level at 4 to 12 uM pretreated for 1 hr followed by LPS addition measured after 30 to 180 mins; type: cell-based; summary of the method: as §1
[20] = target: T1, Kelch-like ECH-associated protein 1/Nuclear factor erythroid 2-related factor 2 (Mus musculus); test: Activation of Keap1/Nrf2 in mouse LPS-induced RAW264.7 cells assessed as change in Nfkbia expression level at 4 to 12 uM pretreated for 1 hr followed by LPS addition measured after 30 to 180 mins; type: cell-based; summary of the method: as §1
[21] = target: T1, Kelch-like ECH-associated protein 1/Nuclear factor erythroid 2-related factor 2 (Mus musculus); test: Activation of Keap1/Nrf2 in mouse LPS-induced RAW264.7 cells assessed as change in Cd300lb expression level at 4 to 12 uM pretreated for 1 hr followed by LPS addition measured after 30 to 180 mins; type: cell-based; summary of the method: as §1
[22] = target: T1, Kelch-like ECH-associated protein 1/Nuclear factor erythroid 2-related factor 2 (Mus musculus); test: Activation of Keap1/Nrf2 in mouse LPS-induced RAW264.7 cells assessed as increase in Hmox1 expression level at 12 uM pretreated for 1 hr followed by LPS addition measured after 30 to 180 mins; type: cell-based; summary of the method: as §1
[23] = target: T1, Kelch-like ECH-associated protein 1/Nuclear factor erythroid 2-related factor 2 (Mus musculus); test: Activation of Keap1/Nrf2 in mouse LPS-induced RAW264.7 cells assessed as increase in Gclm expression level at 4 to 12 uM pretreated for 1 hr followed by LPS addition measured after 30 to 180 mins; type: cell-based; summary of the method: as §1
[24] = target: T1, Kelch-like ECH-associated protein 1/Nuclear factor erythroid 2-related factor 2 (Mus musculus); test: Activation of Keap1/Nrf2 in mouse LPS-induced RAW264.7 cells assessed as change in IL-1beta expression level at 4 to 12 uM pretreated for 1 hr followed by LPS addition measured after 30 to 180 mins; type: cell-based; summary of the method: as §1
[25] = target: T1, Kelch-like ECH-associated protein 1/Nuclear factor erythroid 2-related factor 2 (Mus musculus); test: Activation of Keap1/Nrf2 in mouse LPS-induced RAW264.7 cells assessed as increase in Sqstm1 expression level at 4 to 12 uM pretreated for 1 hr followed by LPS addition measured after 30 to 180 mins; type: cell-based; summary of the method: as §1
[26] = target: T1, Kelch-like ECH-associated protein 1/Nuclear factor erythroid 2-related factor 2 (Mus musculus); test: Activation of Keap1/Nrf2 in mouse LPS-induced RAW264.7 cells assessed as increase in Srxn1 expression level at 4 to 12 uM pretreated for 1 hr followed by LPS addition measured after 30 to 180 mins; type: cell-based; summary of the method: as §1
[27] = target: T1, Kelch-like ECH-associated protein 1/Nuclear factor erythroid 2-related factor 2 (Mus musculus); test: Activation of Keap1/Nrf2 in mouse LPS-induced RAW264.7 cells assessed as change in Cd83 expression level at 4 to 12 uM pretreated for 1 hr followed by LPS addition measured after 30 to 180 mins; type: cell-based; summary of the method: as §1
[28] = target: T1, Kelch-like ECH-associated protein 1/Nuclear factor erythroid 2-related factor 2 (Mus musculus); test: Activation of Keap1/Nrf2 in mouse LPS-induced RAW264.7 cells assessed as increase in Slc7a11 expression level at 4 to 12 uM pretreated for 1 hr followed by LPS addition measured after 30 to 180 mins; type: cell-based; summary of the method: as §1
[29] = target: T1, Kelch-like ECH-associated protein 1/Nuclear factor erythroid 2-related factor 2 (Mus musculus); test: Activation of Keap1/Nrf2 in mouse LPS-induced RAW264.7 cells assessed as change in TNF expression level at 4 to 12 uM pretreated for 1 hr followed by LPS addition measured after 30 to 180 mins; type: cell-based; summary of the method: as §1
[30] = target: T1, Kelch-like ECH-associated protein 1/Nuclear factor erythroid 2-related factor 2 (Mus musculus); test: Activation of Keap1/Nrf2 in mouse LPS-induced RAW264.7 cells assessed as change in Nfkbiz expression level at 4 to 12 uM pretreated for 1 hr followed by LPS addition measured after 30 to 180 mins; type: cell-based; summary of the method: as §1
Mus musculus [31] = test: Antiinflammatory activity in hypersensitivity CD1 mouse ear edema model assessed as PMA-induced ear edema at 0.1 umol/ear applied topically pretreated for 10 mins followed by PMA application measured after 6 hrs (reference value: 32.5 +/- 7.5%); type: functional
[32] = target: T2, Keap1/Nrf2 (Homo sapiens); test: Activation of Keap1/Nrf2 in human MCF7 cells assessed as Nrf2 stabilization at 15 uM incubated overnight by luciferase reporter gene based luminescence assay; type: cell-based
Summary of the method: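 MCF7 cells stably carrying an Nrf2-responsive firefly luciferase construct, grown with G418, seeded 5 × 10^4 cells/well and left overnight at 37 °C. Compound added in DMSO (tested range 1.98–15.0 μM), incubated overnight. Cells washed, lysed 15 min at room temperature, luminescence read after substrate injection. Activation = % RLU over untreated cells, DMSO value subtracted. Triplicate technical wells; positive controls tBHQ and DMF.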

T2 sequence (Q14145 whole entry, looked up): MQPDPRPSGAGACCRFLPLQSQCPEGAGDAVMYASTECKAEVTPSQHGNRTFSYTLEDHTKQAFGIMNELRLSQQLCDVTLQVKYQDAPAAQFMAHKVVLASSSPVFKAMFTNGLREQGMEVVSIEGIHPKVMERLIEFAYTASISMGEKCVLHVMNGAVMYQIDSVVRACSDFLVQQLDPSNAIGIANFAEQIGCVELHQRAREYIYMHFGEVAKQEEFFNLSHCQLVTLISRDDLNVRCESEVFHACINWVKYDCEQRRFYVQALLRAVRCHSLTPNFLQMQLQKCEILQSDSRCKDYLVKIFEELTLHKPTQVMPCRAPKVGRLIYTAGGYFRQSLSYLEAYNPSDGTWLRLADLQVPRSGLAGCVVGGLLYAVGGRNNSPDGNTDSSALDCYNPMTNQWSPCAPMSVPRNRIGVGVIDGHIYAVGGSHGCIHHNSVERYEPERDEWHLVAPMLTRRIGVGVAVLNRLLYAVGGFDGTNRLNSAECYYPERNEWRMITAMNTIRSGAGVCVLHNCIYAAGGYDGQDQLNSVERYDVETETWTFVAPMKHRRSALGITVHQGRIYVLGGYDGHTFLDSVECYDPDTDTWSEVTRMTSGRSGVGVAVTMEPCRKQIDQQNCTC
T2 sequence (Q16236 whole entry, looked up): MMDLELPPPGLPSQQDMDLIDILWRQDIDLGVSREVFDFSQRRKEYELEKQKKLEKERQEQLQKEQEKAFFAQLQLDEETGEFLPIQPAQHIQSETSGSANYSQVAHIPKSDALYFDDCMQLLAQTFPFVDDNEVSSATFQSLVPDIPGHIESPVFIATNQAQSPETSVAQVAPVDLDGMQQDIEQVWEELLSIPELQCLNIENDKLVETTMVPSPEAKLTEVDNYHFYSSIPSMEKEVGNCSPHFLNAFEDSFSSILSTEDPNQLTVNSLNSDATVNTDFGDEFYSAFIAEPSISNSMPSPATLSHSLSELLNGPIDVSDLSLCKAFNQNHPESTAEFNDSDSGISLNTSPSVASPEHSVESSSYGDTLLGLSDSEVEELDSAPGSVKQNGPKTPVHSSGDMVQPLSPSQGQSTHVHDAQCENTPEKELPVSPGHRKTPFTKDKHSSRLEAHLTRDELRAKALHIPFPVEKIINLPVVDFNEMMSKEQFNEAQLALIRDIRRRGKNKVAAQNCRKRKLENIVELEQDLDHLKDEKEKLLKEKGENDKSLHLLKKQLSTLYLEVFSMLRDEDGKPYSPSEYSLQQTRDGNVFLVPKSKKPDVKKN
T1 sequence (Q60795 whole entry, looked up): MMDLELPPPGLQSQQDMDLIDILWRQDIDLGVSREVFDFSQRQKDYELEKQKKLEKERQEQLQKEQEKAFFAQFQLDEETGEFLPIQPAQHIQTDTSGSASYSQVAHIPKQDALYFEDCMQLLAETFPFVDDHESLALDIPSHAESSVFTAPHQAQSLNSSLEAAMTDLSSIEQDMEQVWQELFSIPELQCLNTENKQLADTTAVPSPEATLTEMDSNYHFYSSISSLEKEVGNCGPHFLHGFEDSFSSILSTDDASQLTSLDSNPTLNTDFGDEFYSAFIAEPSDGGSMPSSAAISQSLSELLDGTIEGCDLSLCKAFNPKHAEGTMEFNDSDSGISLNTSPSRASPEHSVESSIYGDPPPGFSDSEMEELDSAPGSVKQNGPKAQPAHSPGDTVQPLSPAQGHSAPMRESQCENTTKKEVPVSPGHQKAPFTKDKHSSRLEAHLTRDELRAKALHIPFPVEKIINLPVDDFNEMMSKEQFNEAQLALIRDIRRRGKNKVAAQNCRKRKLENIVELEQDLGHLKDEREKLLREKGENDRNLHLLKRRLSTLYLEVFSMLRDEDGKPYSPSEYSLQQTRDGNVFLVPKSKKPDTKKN
T1 sequence (Q9Z2X8 whole entry, looked up): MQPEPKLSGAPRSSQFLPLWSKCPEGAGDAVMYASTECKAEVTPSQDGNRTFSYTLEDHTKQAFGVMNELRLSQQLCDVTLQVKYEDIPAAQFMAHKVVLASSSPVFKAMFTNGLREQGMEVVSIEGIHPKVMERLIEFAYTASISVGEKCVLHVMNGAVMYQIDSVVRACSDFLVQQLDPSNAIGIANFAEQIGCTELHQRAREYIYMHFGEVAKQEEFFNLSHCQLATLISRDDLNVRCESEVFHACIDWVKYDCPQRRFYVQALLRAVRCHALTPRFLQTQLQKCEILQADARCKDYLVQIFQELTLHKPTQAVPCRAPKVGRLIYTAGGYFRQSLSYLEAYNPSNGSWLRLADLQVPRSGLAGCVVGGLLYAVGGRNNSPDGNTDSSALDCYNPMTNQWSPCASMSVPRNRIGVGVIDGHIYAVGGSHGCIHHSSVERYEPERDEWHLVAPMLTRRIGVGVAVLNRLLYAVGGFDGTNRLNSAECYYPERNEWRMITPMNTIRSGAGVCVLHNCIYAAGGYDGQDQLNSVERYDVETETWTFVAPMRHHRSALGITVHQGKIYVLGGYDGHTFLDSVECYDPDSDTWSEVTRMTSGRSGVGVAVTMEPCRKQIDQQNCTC

O=C(/C=C/CCl)O[C@@H]1COC(=O)C1
Activity [1]: Active
Activity [2]: Active
Activity [3]: Active
Activity (Mus musculus [4]): 51.4%
Activity [5]: Active
Activity [6]: Active
Activity (MCF7): Toxic
Activity [7]: Active
Activity [8]: Active
Activity (Mus musculus [9]): 10%
Activity [10]: Active
Activity [11]: Active
Activity [12]: Active
Activity [13]: Dose-dependent effect
Activity [14]: Active
Activity [15]: Active
Activity (Mus musculus [16]): 27.6%
Activity [17]: Active
Activity [18]: Active
Activity [19]: Active
Activity [20]: Active
Activity [21]: Active
Activity [22]: Active
Activity [23]: Active
Activity [24]: Active
Activity [25]: Active
Activity [26]: Active
Activity [27]: Active
Activity [28]: Active
Activity [29]: Active
Activity [30]: Active
Activity (Mus musculus [31]): 17.1%

COC(=O)/C=C/C(=O)OC [DIMETHYL FUMARATE]
Activity (MCF7): Toxic
Activity [32]: Active

CC(C)(C)c1cc(O)ccc1O [E319]
Activity (MCF7): Toxic
Activity [32]: Active
